Data reported in ChEMBL document CHEMBL4699498 (J Med Chem, 2020).
Activity calls are given as the source filed them. The calls are words filed in the database; no cut-off is given here.

Key:
Assay type in all cases: cell-based
[1] = target: T1, Protein cereblon/Poly [ADP-ribose] polymerase 1 (Homo sapiens, UniProt P09874+Q96SW2); experiment: Protac activity at CRBN/PARP1 in human MDA-MB-468 cells assessed as induction of PARP1 degradation measured after 24 hrs by Western blot analysis
How it was run: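 Concentration-response over a wide range, 24 h exposure; PARP1 quantified by western blot and normalized to β-tubulin density; DC50 derived from two biologically independent experiments.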
Target sequence in this assay (P09874 whole entry): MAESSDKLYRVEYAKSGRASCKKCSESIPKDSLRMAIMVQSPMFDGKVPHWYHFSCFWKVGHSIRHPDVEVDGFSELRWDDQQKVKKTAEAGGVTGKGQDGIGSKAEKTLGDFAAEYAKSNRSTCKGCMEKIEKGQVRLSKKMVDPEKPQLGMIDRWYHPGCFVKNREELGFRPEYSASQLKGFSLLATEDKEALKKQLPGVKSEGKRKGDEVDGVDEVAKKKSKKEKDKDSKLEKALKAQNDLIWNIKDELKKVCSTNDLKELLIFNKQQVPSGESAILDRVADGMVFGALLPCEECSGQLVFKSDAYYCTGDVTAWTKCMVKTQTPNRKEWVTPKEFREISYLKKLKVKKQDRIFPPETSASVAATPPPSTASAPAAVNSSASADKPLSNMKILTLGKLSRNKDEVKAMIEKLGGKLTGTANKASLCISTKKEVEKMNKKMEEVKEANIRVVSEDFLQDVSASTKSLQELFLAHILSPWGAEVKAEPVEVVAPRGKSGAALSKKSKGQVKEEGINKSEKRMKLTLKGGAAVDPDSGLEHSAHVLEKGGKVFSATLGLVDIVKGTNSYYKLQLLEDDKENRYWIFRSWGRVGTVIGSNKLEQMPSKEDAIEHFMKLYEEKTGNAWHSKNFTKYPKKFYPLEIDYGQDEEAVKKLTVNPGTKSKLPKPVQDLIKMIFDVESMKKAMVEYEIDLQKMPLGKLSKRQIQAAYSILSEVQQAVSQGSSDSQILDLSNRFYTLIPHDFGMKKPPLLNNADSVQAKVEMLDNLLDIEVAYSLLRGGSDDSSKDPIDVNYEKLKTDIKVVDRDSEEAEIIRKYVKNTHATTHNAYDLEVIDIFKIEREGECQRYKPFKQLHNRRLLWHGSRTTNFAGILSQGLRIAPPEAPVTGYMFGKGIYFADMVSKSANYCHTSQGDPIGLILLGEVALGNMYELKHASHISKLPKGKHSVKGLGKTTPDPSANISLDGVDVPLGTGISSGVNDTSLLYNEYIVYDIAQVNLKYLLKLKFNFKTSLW
Target sequence in this assay (Q96SW2 whole entry): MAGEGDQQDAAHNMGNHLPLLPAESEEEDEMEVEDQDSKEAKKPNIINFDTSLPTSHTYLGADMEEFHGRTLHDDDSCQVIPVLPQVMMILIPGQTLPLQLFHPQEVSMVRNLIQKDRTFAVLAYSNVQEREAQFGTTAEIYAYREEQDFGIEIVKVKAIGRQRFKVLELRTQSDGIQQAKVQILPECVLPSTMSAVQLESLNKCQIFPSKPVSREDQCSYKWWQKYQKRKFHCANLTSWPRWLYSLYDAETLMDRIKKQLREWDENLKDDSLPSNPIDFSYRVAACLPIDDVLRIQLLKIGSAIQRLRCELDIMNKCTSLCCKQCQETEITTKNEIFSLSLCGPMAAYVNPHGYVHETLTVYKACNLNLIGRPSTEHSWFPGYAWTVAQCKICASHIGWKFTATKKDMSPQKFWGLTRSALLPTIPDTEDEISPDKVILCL

[2] = target: T1, Protein cereblon/Poly [ADP-ribose] polymerase 1; experiment: Protac activity at CRBN/PARP1 in human MDA-MB-436 cells assessed as reduction in PARP1 protein level at 0.01 to 10 uM incubated for 12 hrs by western blot analysis; settings: dose microM 0.01-10, time 12.0 hrs
How it was run: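 MDA-MB-436 or SW620 cells dosed at 1, 10, 100, 1000 nM and 10 µM for 12 h; PARP1 assessed by western blot of RIPA lysates (20-30 µg protein), β-tubulin as loading control.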
Target sequence in this assay (P09874 2-1014 limits assumed): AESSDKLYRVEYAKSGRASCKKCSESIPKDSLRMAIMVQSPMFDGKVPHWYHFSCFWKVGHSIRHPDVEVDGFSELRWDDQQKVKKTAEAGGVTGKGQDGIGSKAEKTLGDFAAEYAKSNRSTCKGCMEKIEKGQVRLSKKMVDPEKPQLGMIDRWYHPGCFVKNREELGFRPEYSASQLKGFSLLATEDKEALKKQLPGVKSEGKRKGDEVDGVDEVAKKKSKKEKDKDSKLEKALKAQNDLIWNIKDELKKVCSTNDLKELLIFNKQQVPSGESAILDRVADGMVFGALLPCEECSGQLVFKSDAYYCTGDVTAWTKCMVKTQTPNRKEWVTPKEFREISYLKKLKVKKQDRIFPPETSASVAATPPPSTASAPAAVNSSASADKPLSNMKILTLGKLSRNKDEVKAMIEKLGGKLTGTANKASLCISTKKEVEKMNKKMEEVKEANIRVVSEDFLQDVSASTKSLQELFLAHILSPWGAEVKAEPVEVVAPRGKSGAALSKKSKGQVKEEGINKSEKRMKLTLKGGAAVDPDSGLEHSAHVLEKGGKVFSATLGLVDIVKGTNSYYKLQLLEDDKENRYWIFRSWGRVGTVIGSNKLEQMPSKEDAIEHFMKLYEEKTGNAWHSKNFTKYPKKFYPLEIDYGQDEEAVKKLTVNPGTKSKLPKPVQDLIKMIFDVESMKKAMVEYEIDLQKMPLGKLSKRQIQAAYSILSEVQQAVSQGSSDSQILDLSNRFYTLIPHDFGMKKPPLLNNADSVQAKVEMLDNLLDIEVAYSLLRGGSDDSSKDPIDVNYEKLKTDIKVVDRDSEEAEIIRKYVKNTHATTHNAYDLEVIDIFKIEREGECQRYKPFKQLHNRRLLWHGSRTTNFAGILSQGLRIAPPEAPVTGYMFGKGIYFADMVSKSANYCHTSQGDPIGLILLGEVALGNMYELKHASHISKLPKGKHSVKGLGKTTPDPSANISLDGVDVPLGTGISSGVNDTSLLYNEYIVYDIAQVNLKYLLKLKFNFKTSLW
Target sequence in this assay (Q96SW2 whole entry partner): as the sequence (Q96SW2 whole entry) above

[3] = target: T1, Protein cereblon/Poly [ADP-ribose] polymerase 1; experiment: Protac activity at CRBN/PARP1 in human MDA-MB-436 cells assessed as PARP1 protein degradation at 1 to 10 nM incubated for 24 hrs by western blot analysis; settings: dose nM 1-10, time 24.0 hrs
Target sequence in this assay (P09874 2-1014 limits assumed): as the sequence (P09874 2-1014 limits assumed) above
Target sequence in this assay (Q96SW2 whole entry partner): as the sequence (Q96SW2 whole entry) above

[4] = target: T1, Protein cereblon/Poly [ADP-ribose] polymerase 1; experiment: Protac activity at CRBN/PARP1 in human SW-620 cells assessed as induction of PARP1 degradation at 10 nM incubated for 24 hrs by Western blot analysis relative to control
Target sequence in this assay (P09874 2-1014 limits assumed): as the sequence (P09874 2-1014 limits assumed) above
Target sequence in this assay (Q96SW2 whole entry partner): as the sequence (Q96SW2 whole entry) above

## O=C(CCCCCCCCCCC(=O)N1CCN(C(=O)c2cc(Cc3n[nH]c(=O)c4ccccc34)ccc2F)CC1)NCCNc1cccc2c1C(=O)N(C1CCC(=O)NC1=O)C2=O (centres undefined)
[1]
  DC50: 0.263 nM
[2]
  Activity: Active
[3]
  Activity: Active
[4]
  Activity: > 99%
